Test results from paper PMC9558494 (Angewandte Chemie (International Ed. in English), 2022).
Blank lines part the entries; values can stand above or below the compound they belong to.

Tests used:
LogD octanol/PBS pH 7.4 = assay type: physicochemical
Microsomal stability = assay type: in vitro ADME, human; conditions: for half-life at 1 µM: both, human, liver microsomes, pH 7.4; for HLM Cl: human liver microsomes
Stability in plasma = assay type: in vitro ADME; conditions: both, human
ERAP2 = ERAP2 (Homo sapiens, UniProt Q6P179); assay: ERAP2 activity assay using R-AMC substrate; assay type: biochemical
[1] = system: SIINFEKL OVA-derived antigen presentation in HEK cells; assay: Antigen presentation assay; assay type: cell-based; conditions: HEK cells where LSIINFEKL is endogenously produced, 24 h
[2] = Pharmacokinetics in mouse; assay type: in vivo, mice
Method in brief: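 Female mice received a single i.p. dose of 50 mg/kg. Derived parameters were elimination-phase half-life (T1/2 β, min), Cmax (μM), Tmax (min) and AUC extrapolated to infinity (AUC0‑∞, min μM).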

[3] = female, CD-1, mouse, plasma, ip, 50 mg/kg

Sequence of ERAP2 (Q6P179 whole entry): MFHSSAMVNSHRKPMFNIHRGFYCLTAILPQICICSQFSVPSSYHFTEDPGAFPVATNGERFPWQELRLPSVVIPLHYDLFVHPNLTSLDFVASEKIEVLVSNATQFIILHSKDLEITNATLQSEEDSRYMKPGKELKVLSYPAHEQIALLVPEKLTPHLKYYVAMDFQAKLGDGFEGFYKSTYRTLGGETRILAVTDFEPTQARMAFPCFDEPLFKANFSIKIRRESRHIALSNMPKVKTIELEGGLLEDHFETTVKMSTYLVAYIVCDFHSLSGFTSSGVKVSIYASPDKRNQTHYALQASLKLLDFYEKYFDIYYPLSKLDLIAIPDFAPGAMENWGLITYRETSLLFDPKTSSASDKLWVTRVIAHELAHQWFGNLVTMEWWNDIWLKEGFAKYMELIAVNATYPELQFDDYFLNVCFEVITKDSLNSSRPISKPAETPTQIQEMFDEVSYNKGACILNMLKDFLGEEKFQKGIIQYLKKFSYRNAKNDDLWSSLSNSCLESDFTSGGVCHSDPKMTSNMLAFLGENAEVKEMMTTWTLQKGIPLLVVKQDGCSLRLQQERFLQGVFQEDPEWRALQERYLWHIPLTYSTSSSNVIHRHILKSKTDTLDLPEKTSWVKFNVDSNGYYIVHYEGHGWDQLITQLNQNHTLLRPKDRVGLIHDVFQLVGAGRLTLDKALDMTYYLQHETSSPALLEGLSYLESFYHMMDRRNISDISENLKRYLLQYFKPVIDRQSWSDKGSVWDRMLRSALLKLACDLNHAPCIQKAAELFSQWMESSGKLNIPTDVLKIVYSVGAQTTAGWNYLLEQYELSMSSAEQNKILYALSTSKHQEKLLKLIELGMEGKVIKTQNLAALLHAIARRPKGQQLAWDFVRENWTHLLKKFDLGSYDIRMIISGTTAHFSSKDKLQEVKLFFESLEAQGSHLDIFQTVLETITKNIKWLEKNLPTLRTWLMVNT

Compound: O=C(C[C@@H](Cc1c[nH]c2ccccc12)n1cc(CNS(=O)(=O)c2ccc(-c3ccccc3)s2)nn1)NO [2 b]
IC50 (ERAP2): 12000 nM

Compound: O=C(NO)[C@@H](Cc1c[nH]c2ccccc12)n1cc(CNS(=O)(=O)c2ccc(-c3ccccc3)s2)nn1 [4 b]
inhibition at 100 µM (ERAP2; read-out: %inh at 100 μM): 43%
ERAP2 activity in words (ERAP2; replacement of the phenol group by an indole): complete loss of activity

Compound: O=C(NO)[C@H](Cc1ccc(O)cc1)n1cc(CNS(=O)(=O)c2ccc(-c3ccccc3)s2)nn1 [4 a]
IC50 (ERAP2): 760 nM

Compound: O=C(C[C@@H](Cc1ccc2ccccc2c1)n1cc(CNS(=O)(=O)c2ccc(-c3ccccc3)s2)nn1)NO [2 c]
IC50 (ERAP2): 2290 nM

Compound: COc1ccc(C[C@@H](C(=O)NO)n2cc(CNS(=O)(=O)c3ccc(-c4ccccc4)s3)nn2)cc1 [4 d]
effect on SIINFEKL antigen presentation [1]: dose‐dependent effect
logD at 2 h (LogD octanol/PBS pH 7.4): 2.99
half-life at 1 µM (Microsomal stability): > 0.667 h
HLM Cl (Microsomal stability): 50 µL/min/g
half-life at 10 µM (Stability in plasma): > 6 h
AUC [2, 3]: 12.9 µM·h
Cmax [2, 3]: 18 µM
tolerability of the dose ([2]; mice, 50 mg kg^−1, i. p.): tolerated

Now from value to compound, other results behind:

logD at 2 h (LogD octanol/PBS pH 7.4): 1.81
half-life at 1 µM (Microsomal stability): > 0.667 h
HLM Cl (Microsomal stability): 21 µL/min/g
half-life at 10 µM (Stability in plasma): > 6 h
Compound: COc1ccc(C[C@@H](C(=O)NO)n2cc(CNS(=O)(=O)c3ccc(-c4ccccn4)s3)nn2)cc1 [4 e]

logD at 2 h (LogD octanol/PBS pH 7.4): 4.11
half-life at 10 µM (Stability in plasma): > 6 h
Compound: O=C(NO)[C@H](Cc1ccc(Oc2ccccc2)cc1)n1cc(CNS(=O)(=O)c2ccc(-c3ccccn3)s2)nn1 [4 f]
effect on SIINFEKL antigen presentation [1]: dose‐dependent effect
